{"data": "Experimental data gathered from unrelated publications", "target": "Dual specificity mitogen-activated protein kinase kinase 5 (MAP2K5, Homo sapiens, UniProt Q13163)", "Residues used in one study (Q13163 1-448)": "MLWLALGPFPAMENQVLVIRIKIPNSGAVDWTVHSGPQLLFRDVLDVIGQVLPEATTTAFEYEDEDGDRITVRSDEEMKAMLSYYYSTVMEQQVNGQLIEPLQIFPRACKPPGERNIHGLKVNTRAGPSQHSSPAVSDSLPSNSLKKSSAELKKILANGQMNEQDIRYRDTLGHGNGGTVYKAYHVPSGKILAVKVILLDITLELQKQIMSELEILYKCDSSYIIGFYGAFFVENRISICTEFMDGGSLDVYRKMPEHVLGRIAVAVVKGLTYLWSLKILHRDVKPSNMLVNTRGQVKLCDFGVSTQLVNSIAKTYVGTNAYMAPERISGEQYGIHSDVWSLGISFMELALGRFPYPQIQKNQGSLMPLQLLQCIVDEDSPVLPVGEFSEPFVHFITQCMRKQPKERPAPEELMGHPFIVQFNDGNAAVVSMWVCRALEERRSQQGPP"}
{"SMILES": "O=C(O)c1cc(-c2ccc(C3CCNCC3)cc2)c2ccc(-c3ccc(C(F)(F)F)cc3)cc2c1", "assay": "cell-free assay, competition with immobilised ligand", "setting": "1 µM", "remaining binding [%]": 96}
{"SMILES": "O=C(c1ccc(Nc2ncc(Cl)c(-c3ccc(Cl)s3)n2)cc1)N1CCC(N2CCCC2)CC1", "assay": "binding, competition with immobilised ligand", "setting": "1 µM", "remaining binding [%]": 0.85}
{"SMILES": "C[C@@H](c1ccc(-n2cnc3c(N)ncnc32)cc1)N1CCc2nn(C)c(Cc3ccccc3)c2C1=O", "assay": "binding, competition with immobilised ligand", "setting": "0.1 µM", "remaining binding [%]": 40}
{"SMILES": "CC1CCCN1c1nccc(-c2cnn3ncccc23)n1 (stereo not shown)", "assay": "binding", "setting": "1 µM", "remaining binding [%]": 100}
{"SMILES": "Cc1cnc(Nc2ccc(C(=O)N3CCC(N4CCCC4)CC3)cc2)nc1-c1cc2ccccc2s1", "assay": "binding, competition with immobilised ligand", "setting": "1 µM", "remaining binding [%]": 0.4}
{"SMILES": "CN(C(=O)c1ccccc1)c1cc(N(C)c2ccc3c(c2)CCc2ccc(C(=O)NCCN4CCOCC4)cc2C3=O)ccc1F", "assay": "cell-free assay, competition with immobilised ligand", "setting": "1 µM", "remaining binding [%]": 100}
{"SMILES": "O=C(NCCCN1CCOCC1)c1ccc(Nc2ncc(Cl)c(-c3ccc(Cl)s3)n2)cc1", "assay": "binding, competition with immobilised ligand", "setting": "1 µM", "remaining binding [%]": 6.9}
{"SMILES": "C[C@H]1CCN(c2nccc(-c3cnn4ncccc34)n2)C1", "assay": "binding", "setting": "1 µM", "remaining binding [%]": 81}
{"SMILES": "NS(=O)(=O)c1cc(NC(=O)Cc2ccccc2)ccc1Oc1cccc(Cl)c1", "assay": "cell-free assay, competition with immobilised ligand", "setting": "1 µM", "remaining binding [%]": 88}
{"SMILES": "C=CC(=O)N1CCC(C(=O)NCC(=O)N2CCN(c3nc(-c4cnc(N)nc4C(F)F)nc(N4CCOCC4)n3)CC2)CC1", "assay": "binding, competition with immobilised ligand", "setting": "1 µM", "remaining binding [%]": 77}
{"SMILES": "O=C(NCC1CCOCC1)c1n[nH]cc1NC(=O)c1c(F)cccc1F", "assay": "binding, competition with immobilised ligand", "setting": "1 µM", "remaining binding [%]": 68}
{"SMILES": "COc1cnc(Nc2cccc(S(N)(=O)=O)c2)nc1N1CCN(c2ccccc2)C(=O)C1", "assay": "binding, competition with immobilised ligand", "setting": "1 µM", "remaining binding [%]": 67}
{"SMILES": "N[C@H]1CCN(c2nccc(-c3cnn4ncccc34)n2)C1", "assay": "binding", "setting": "1 µM", "remaining binding [%]": 69}
{"SMILES": "COc1ccc2c(O[C@@H]3C[C@H]4C(=O)N[C@]5(C(=O)O)CC5/C=C\\CCCCC[C@H](NC(=O)OC5CCCC5)C(=O)N4C3)cc(-c3csc(NC(=O)C(C)C)n3)nc2c1C (stereo partly shown)", "assay": "cell-free assay, competition with immobilised ligand", "setting": "1 µM", "remaining binding [%]": 71}
{"SMILES": "F[C@@H]1CCN(c2nccc(-c3cnn4ncccc34)n2)C1", "assay": "binding", "setting": "1 µM", "remaining binding [%]": 100}
{"SMILES": "Cc1noc([C@H]2C[C@@H](c3ccc(C(F)(F)F)cc3)CN(C(=O)N3CCS(=O)(=O)C3)C2)n1", "assay": "cell-free assay, competition with immobilised ligand", "setting": "1 µM", "remaining binding [%]": 78}
{"SMILES": "CN(CCCC(F)(F)F)c1nccc(-c2cnn3ncccc23)n1", "assay": "binding", "setting": "1 µM", "remaining binding [%]": 100}
{"SMILES": "CCN1CCN(Cc2ccc(C(=O)Nc3ccc(C)c(Oc4ccc5c(c4)CC(=O)N5)c3)cc2C(F)(F)F)CC1", "assay": "binding, competition with immobilised ligand", "setting": "1 µM", "remaining binding [%]": 100}
{"SMILES": "CN(c1nccc(-c2cnn3ncccc23)n1)C1CC1", "assay": "binding", "setting": "1 µM", "remaining binding [%]": 100}
{"SMILES": "COc1ncc2cc3ccccc3nc2c1C#N", "assay": "cell-free assay, competition with immobilised ligand", "setting": "5 µM", "remaining binding [%]": 94}
{"SMILES": "O=C1NC(c2ccccn2)Sc2ccccc21 (stereo not shown)", "assay": "cell-free assay, competition with immobilised ligand", "setting": "1 µM", "remaining binding [%]": 87}
{"SMILES": "COc1ccnn2ncc(-c3ccnc(N(C)C)n3)c12", "assay": "binding", "setting": "1 µM", "remaining binding [%]": 76}
